Source: paper PMC6430714 (Journal of the American Chemical Society, 2018)
Converted amounts (≈) assume the structure as drawn.

Columns and labels:
[1] = test system: S. aureus biofilms (MSSA and two MRSA strains); experiment: MBEC, summarised over the S. aureus strains; format: cell-based, Staphylococcus aureus; details: TSB; range as stated in text (Table 1, Table SI-1)
[2] = test system: MSSA (29213); experiment: Minimum inhibitory concentration, broth microdilution; format: cell-based; details: Staphylococcus aureus
[3] = test system: MRSA (USA400 MW2); experiment: as above; format: cell-based; details: Staphylococcus aureus
[4] = test system: MRSA (USA300 LAC); experiment: as above; format: cell-based; details: Staphylococcus aureus
[5] = test system: MRSA USA400 MW2 biofilms; experiment: Confocal microscopy of biofilms, SYTO 9/PI live/dead staining; format: cell-based, Staphylococcus aureus; details: 80 μM, 5 h treatment in TSB, 48 h biofilms, SYTO 9/PI fluorescence
In short: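 USA400 MW2 grown in TSB with shaking at 37 °C to stationary phase, then adjusted in TSB to 1 × 10^7 CFU/mL. Eight-well chambered coverglass coated with 50 μg/mL fibronectin for 30 min at room temperature and PBS-washed twice. Biofilms grown statically, humidified, 37 °C, 48 h, then PBS-washed twice. Stained with SYTO 9 (all cells) and PI (dead cells) in TSB; 10× compound solution added.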

[6] = test system: MRSA USA300 LAC biofilms; experiment: Murine skin wound excisional biofilm model; format: in vivo, C57BL/6 mice; details: topical 0.05%, 5 h; not statistically significant
[7] = test system: S. aureus strain 29213; experiment: Resistance evolution experiment; format: cell-based, Staphylococcus aureus; details: 14 day period, strain 29213, daily passage from 1/2 MIC well
In short: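 An MIC assay on strain 29213 was repeated daily for 14 days, each incubated 24 h at 37 °C. Colonies from TSA were suspended in PBS to OD600 0.1 and diluted 1:100 in Mueller–Hinton broth. Inoculum was added to 2-fold serial dilutions of test compound in MHB. MIC was the lowest concentration with no growth by OD600.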

SMILES | MBEC range over the S. aureus strains [1] [µM] | MIC [2] [µM] | MIC [3] [µM] | MIC [4] [µM] | viable biofilm bacteria [5] [%] | fold reduction in median CFU/wound compared to untreated mice [6] [fold] | fold increase in MIC over serial passage [7] [fold]
CN[C@H](CC(C)C)C(=O)N[C@H]1C(=O)N[C@@H](CC(N)=O)C(=O)N[C@H]2C(=O)N[C@H]3C(=O)N[C@H](C(=O)N[C@H](C(=O)O)c4cc(O)cc(O)c4-c4cc3ccc4O)[C@H](O[C@H]3C[C@](C)(N)[C@@H](O)[C@H](C)O3)c3ccc(c(Cl)c3)Oc3cc2cc(c3O[C@@H]2O[C@H](CO)[C@@H](O)[C@H](O)[C@H]2O[C@H]2C[C@](C)(NCc3ccc(-c4ccc(Cl)cc4)cc3)[C@@H](O)[C@H](C)O2)Oc2ccc(cc2Cl)[C@H]1O [Oritavancin] | 12 to 32 | – | – | – | – | – | –
CN[C@H](CC(C)C)C(=O)N[C@H]1C(=O)N[C@@H](CC(N)=O)C(=O)N[C@H]2C(=O)N[C@H]3C(=O)N[C@H](C(=O)N[C@H](C(=O)O)c4cc(O)cc(O)c4-c4cc3ccc4O)[C@H](O)c3ccc(c(Cl)c3)Oc3cc2cc(c3O[C@@H]2O[C@H](CO)[C@@H](O)[C@H](O)[C@H]2O[C@H]2C[C@](C)(N)[C@H](O)[C@H](C)O2)Oc2ccc(cc2Cl)[C@H]1O [V, vancomycin] | – | 0.5 (≈ 0.725 µg/mL) | 0.5 (≈ 0.725 µg/mL) | 0.5 (≈ 0.725 µg/mL) | 65 | 6 | 4
CN[C@H]1C(=O)N[C@@H]2Cc3ccc(cc3)Oc3cc4cc(c3O[C@@H]3O[C@H](C(=O)O)[C@@H](O)[C@H](O)[C@H]3NC(=O)CCCCCCCCC(C)C)Oc3ccc(cc3Cl)[C@@H](O)[C@@H]3NC(=O)[C@H](NC(=O)[C@@H]4NC(=O)[C@@H](NC2=O)c2cc(cc(O)c2Cl)Oc2cc1ccc2O)c1ccc(O)c(c1)-c1c(O[C@H]2O[C@H](CO)[C@@H](O)[C@H](O)[C@@H]2O)cc(O)cc1[C@@H](C(=O)NCCCN(C)C)NC3=O [dalbavancin] | 8 to 20 | – | – | – | – | – | –
